Data from ChEMBL document CHEMBL1155553, “Design and synthesis of alpha-ketoamides as cathepsin S inhibitors with potential applications against tumor invasion and angiogenesis” (J Med Chem, 2010).

How the values were obtained:
[1] = Antiinvasive activity in human CL1-5 cells assessed as cellular migration after 24 hrs by fluorescence assay relative to control; format: functional; parameters: concentration or dose not given beside the values
HUVEC [2] = assay: Antiinvasive activity in VEGF-stimulated HUVEC assessed as cellular migration after 24 hrs by fluorescence assay relative to control; format: functional, Homo sapiens; parameters: concentration or dose not given beside the values
Cathepsin S [3] = target: T1, Cathepsin S (Homo sapiens, UniProt P25774); assay: Inhibition of human recombinant cathepsin S expressed in Escherichia coli BL21 (DE3) after 10 mins by fluorescence assay
Target sequence in this assay (P25774 whole entry): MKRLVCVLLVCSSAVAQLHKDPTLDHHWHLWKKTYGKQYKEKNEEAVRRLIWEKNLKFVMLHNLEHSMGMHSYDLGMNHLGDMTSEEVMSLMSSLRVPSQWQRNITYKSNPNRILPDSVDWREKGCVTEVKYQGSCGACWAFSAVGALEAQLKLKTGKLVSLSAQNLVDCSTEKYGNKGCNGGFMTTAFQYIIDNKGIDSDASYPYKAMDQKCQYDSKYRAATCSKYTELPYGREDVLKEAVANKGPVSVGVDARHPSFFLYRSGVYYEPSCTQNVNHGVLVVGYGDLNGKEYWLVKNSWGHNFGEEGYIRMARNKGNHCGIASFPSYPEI

[4] = Cytotoxicity against human CL1-5 cells by MTT assay; format: cell-based
Summary of the method: (§1)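 Overall cytotoxicity measured by MTT proliferation assay, compounds tested at concentrations up to 50 μM.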

HUVEC [5] = assay: Cytotoxicity against HUVEC by MTT assay; format: cell-based; conditions: Homo sapiens; summary of the method: as §1
[6] = target: Cathepsin B (Homo sapiens) (UniProt P07858); assay: Inhibition of cathepsin B assessed as proteolytic activity at 40 nM by fluorimetric assay; parameters: Activity: scale not given: the % may be the effect or the level left
[7] = target: Procathepsin L (Homo sapiens) (UniProt P07711); assay: Inhibition of cathepsin L assessed as proteolytic activity at 40 nM by fluorimetric assay; parameters: Activity: scale not given: the % may be the effect or the level left
[8] = Antiinvasive activity in human CL1-5 cells assessed as cellular invasion after 24 hrs by fluorescence assay; format: functional
Summary of the method: (§2)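 CL1-5 lung adenocarcinoma cells (2 × 10⁵ per well) treated with compound; control wells received DMSO (10 μL) in medium (2 mL). Cell traversal/invasion expressed as percent of DMSO control (set 100%); mean ± SD from hexaplicate experiments.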

HUVEC [9] = assay: Antiangiogenic activity in VEGF-stimulated HUVEC assessed as capillary tube formation after 16 hrs by photographic analysis; format: functional, Homo sapiens
Summary of the method: (§3)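 HUVEC plated on Matrigel-coated wells, treated with α-ketoamide in presence of VEGF (20 ng/mL); after 16 h incubation cultures photographed and capillary tubes (branch points) counted under microscope at 100× magnification. Tube formation expressed relative to DMSO control; mean ± SD from three separate experiments.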

Cathepsin S [10] = target: T1, Cathepsin S; assay: Inhibition of cathepsin S-mediated cleavage of fibronectin by cell-based ECM degradation assay
Target sequence in this assay (P25774 115-331 limits assumed): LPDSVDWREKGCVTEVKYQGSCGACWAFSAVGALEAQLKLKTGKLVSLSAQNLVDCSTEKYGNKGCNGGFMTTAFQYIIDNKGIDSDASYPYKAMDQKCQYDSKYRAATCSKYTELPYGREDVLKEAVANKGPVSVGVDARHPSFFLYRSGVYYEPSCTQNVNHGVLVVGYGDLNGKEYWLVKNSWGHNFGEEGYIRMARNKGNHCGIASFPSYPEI

HUVEC [11] = assay: Antiangiogenic activity in VEGF-stimulated HUVEC assessed as inhibition of capillary tube formation after 16 hrs by photographic analysis; format: functional, Homo sapiens; parameters: scale not given: the % may be the effect or the level left; summary of the method: as §3
[12] = Antiinvasive activity in human CL1-5 cells after 24 hrs by fluorescence assay; format: functional; summary of the method: as §2

Sequence of Procathepsin L (Homo sapiens) (P07711 114-333 limits assumed): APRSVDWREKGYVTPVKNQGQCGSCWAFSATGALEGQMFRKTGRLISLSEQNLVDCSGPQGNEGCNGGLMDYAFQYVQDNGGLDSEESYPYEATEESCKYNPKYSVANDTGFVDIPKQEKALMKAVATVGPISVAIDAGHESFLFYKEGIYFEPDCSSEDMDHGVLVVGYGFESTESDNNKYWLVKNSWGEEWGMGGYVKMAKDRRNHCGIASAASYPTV

SMILES	Activity [1]	Activity (HUVEC [2])	IC50 (Cathepsin S [3])	IC50 [4]	IC50 (HUVEC [5])	other results
CCOC(=O)CNC(=O)C(=O)C(COCc1ccccc1)NC(=O)[C@H](CC1CCCCC1)NC(=O)Cc1cccc2ccccc12 (some centres not stated)	41%	54%	5.7 nM			
CCOC(=O)CNC(=O)C(=O)C(COCc1ccccc1)NC(=O)[C@H](CC1CCCCC1)NC(=O)CC(c1ccccc1)(c1ccccc1)c1ccccc1 (some centres not stated)			> 100 nM	> 50000 nM		
CCOC(=O)CNC(=O)C(=O)C(COCc1ccccc1)NC(=O)[C@H](CC1CCCCC1)NC(=O)c1cccc([N+](=O)[O-])c1 (some centres not stated)	67%	39%	1.9 nM	> 50000 nM	> 50000 nM	Activity [6]: 97%; Activity [7]: 2.9%
CCOC(=O)CNC(=O)C(=O)C(COCc1ccccc1)NC(=O)[C@H](CC1CCCCC1)NC(=O)c1ccc(C(=O)OC)c(N)c1 (some centres not stated)	53%	49%	5.8 nM	> 50000 nM	> 50000 nM	Activity [6]: 84%; Activity [8]: 33%; Activity (HUVEC [9]): 43%; inhibition (Cathepsin S [10]): Dose-dependent effect; Activity [7]: 8%; Activity (HUVEC [11]): 57%; Activity [12]: 67%
CCOC(=O)CNC(=O)C(=O)C(COCc1ccccc1)NC(=O)[C@H](CC1CCCCC1)NC(=O)c1cccc(C)c1[N+](=O)[O-] (some centres not stated)	79%	83%	5.6 nM			
CCOC(=O)CNC(=O)C(=O)C(COCc1ccccc1)NC(=O)[C@H](CC1CCCCC1)NC(=O)c1ccc([N+](=O)[O-])s1 (some centres not stated)	64%	56%	10.3 nM	> 50000 nM	48000 nM	
CCCCCC1OC(=O)C(C(=O)N[C@@H](CC2CCCCC2)C(=O)NC(COCc2ccccc2)C(=O)C(=O)NCC(=O)OC)=CC1C (some centres not stated)	119%	99%	42.3 nM			
CCOC(=O)CNC(=O)C(=O)C(COCc1ccccc1)NC(=O)[C@H](CC1CCCCC1)NC(=O)C1=CC(=O)CC(C)(C)O1 (some centres not stated)	98%	89%	4.3 nM	> 50000 nM	37000 nM	
CCOC(=O)CNC(=O)C(=O)[C@H](COCc1ccccc1)NC(=O)[C@H](CC1CCCCC1)NC(=O)c1cc(F)ccc1F	48%	34%	11.5 nM			
CCOC(=O)CNC(=O)C(=O)C(COCc1ccccc1)NC(=O)[C@H](CC1CCCCC1)NC(=O)c1cc2ccccc2n1C (some centres not stated)	69%	55%	7.1 nM			
CCOC(=O)CNC(=O)C(=O)C(COCc1ccccc1)NC(=O)[C@H](CC1CCCCC1)NC(=O)c1cc(Br)ccc1NC(=O)OC(C)(C)C (some centres not stated)	76%	86%	23.8 nM			
CCOC(=O)CNC(=O)C(=O)C(COCc1ccccc1)NC(=O)[C@H](CC1CCCCC1)NC(=O)c1ccc(Br)o1 (some centres not stated)	80%	76%	2.3 nM			
CCOC(=O)CNC(=O)C(=O)C(COCc1ccccc1)NC(=O)[C@H](CC1CCCCC1)NC(=O)/C=C/c1cc(OC)ccc1OC (some centres not stated)	81%	59%	3.8 nM	> 50000 nM		
CCOC(=O)CNC(=O)C(=O)C(COCc1ccccc1)NC(=O)[C@H](CC1CCCCC1)NC(=O)c1ccc(Cl)c(NC(=O)OC(C)(C)C)c1 (some centres not stated)	50%	48%	15.7 nM	42000 nM	48000 nM	
CCOC(=O)CNC(=O)C(=O)C(COCc1ccccc1)NC(=O)[C@H](CC1CCCCC1)NC(=O)CCC(=O)c1ccc2ccc3cccc4ccc1c2c34 (some centres not stated)			> 100 nM			
CCOC(=O)CNC(=O)C(=O)C(COCc1ccccc1)NC(=O)[C@H](CC1CCCCC1)NC(=O)c1cc(Cl)cc([N+](=O)[O-])c1 (some centres not stated)	80%	73%	22.8 nM	> 50000 nM	> 50000 nM	
N#C[C@H](COCc1ccccc1)NC(=O)[C@H](CC1CCCCC1)NC(=O)N1CCOCC1	67%	83%		> 50000 nM	> 50000 nM	Activity [6]: 104%; Activity [7]: 44.8%
CCOC(=O)CNC(=O)C(=O)C(COCc1ccccc1)NC(=O)[C@H](CC1CCCCC1)NC(=O)c1ccc(C)cc1 (some centres not stated)	55%	55%	6.2 nM			
CCOC(=O)CNC(=O)C(=O)[C@H](COCc1ccccc1)NC(=O)[C@H](CC1CCCCC1)NC(=O)c1cc(Br)ccc1N	52%	69%	6.2 nM			
CCOC(=O)CNC(=O)C(=O)C(COCc1ccccc1)NC(=O)[C@H](CC1CCCCC1)NC(=O)c1ccc(Cl)c(N)c1 (some centres not stated)	68%	46%	2.1 nM	> 50000 nM	> 50000 nM	
CCOC(=O)CNC(=O)C(=O)C(COCc1ccccc1)NC(=O)[C@H](CC1CCCCC1)NC(=O)c1ccc(OC(C)=O)cc1 (some centres not stated)	69%	27%	2 nM	> 50000 nM	> 50000 nM	Activity [6]: 91%; Activity [7]: 0.4%
CC(C)C[C@H](NC(=O)[C@H]1O[C@@H]1C(=O)O)C(=O)NCCCCN=C(N)N						inhibition [6]: 75%; inhibition [7]: -1.3%
CCOC(=O)CNC(=O)C(=O)C(COCc1ccccc1)NC(=O)[C@H](CC1CCCCC1)NC(=O)c1cc(OC)ccc1[N+](=O)[O-] (some centres not stated)	95%	98%	3.1 nM	> 50000 nM	39000 nM	
CCOC(=O)CNC(=O)C(=O)C(COCc1ccccc1)NC(=O)[C@H](CC1CCCCC1)NC(=O)c1cccc(F)c1F (some centres not stated)	115%	107%	5.9 nM			
CCOC(=O)CNC(=O)C(=O)C(COCc1ccccc1)NC(=O)[C@H](CC1CCCCC1)NC(=O)c1cc(SC)ccc1Cl (some centres not stated)	65%		3.6 nM	32000 nM	> 50000 nM	Activity [6]: 92%; Activity [7]: 17.4%
CCOC(=O)CNC(=O)C(=O)C(COCc1ccccc1)NC(=O)[C@H](CC1CCCCC1)NC(=O)Cc1cccs1 (some centres not stated)	67%	59%	7.2 nM	> 50000 nM	39000 nM	
CCOC(=O)CNC(=O)C(=O)C(COCc1ccccc1)NC(=O)[C@H](CC1CCCCC1)NC(=O)c1cncc(C)n1 (some centres not stated)	60%	62%	6.1 nM			
CCOC(=O)CNC(=O)C(=O)C(COCc1ccccc1)NC(=O)[C@H](CC1CCCCC1)NC(=O)C1(C)CC1 (some centres not stated)	101%	95%	3.4 nM	> 50000 nM	35000 nM	
CCOC(=O)CNC(=O)C(=O)C(COCc1ccccc1)NC(=O)[C@H](CC1CCCCC1)NC(=O)c1cc(Cl)ccc1[N+](=O)[O-] (some centres not stated)	76%	68%	8 nM	> 50000 nM	> 50000 nM	
CCOC(=O)CNC(=O)C(=O)C(COCc1ccccc1)NC(=O)[C@H](CC1CCCCC1)NC(=O)c1ccc(C(=O)OC)c(NC(=O)OC(C)(C)C)c1 (some centres not stated)	51%	82%	49.2 nM	36000 nM	47000 nM	Activity [6]: 89%; Activity [7]: 8.7%
